# According to ChEMBL document CHEMBL2163223, “Synthesis and evaluation of novel α-fluorinated (E)-3-((6-methylpyridin-2-yl)ethynyl)cyclohex-2-enone-O-methyl oxime (ABP688) derivatives as metabotropic glutamate receptor subtype 5 PET radiotracers” (J Med Chem, 2012):
# pKd, pKi: −log10 of the molar value. Active and inactive are the calls of the source. No cut-off for these calls is given here.
# What was measured:
# [1] = biological target: Metabotropic glutamate receptor 5 (Rattus norvegicus) (UniProt P31424); experiment: Binding affinity to mGluR5 receptor in Wistar rat brain at 1 to 10 nM after 45 mins by autoradiography in presence of ABP688; conditions: tested as the 18F-labelled form
# Method in brief: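 Horizontal brain slices (20 μm) from a male Wistar rat were thawed and preincubated on ice for 10 min in HEPES buffer with 0.1% BSA. They were then incubated with 1 or 10 nM radiotracer, alone or with 100 nM ABP688, in HEPES for 45 min at ambient temperature. Washed on ice in HEPES/0.1% BSA, then twice in HEPES (3 min each), and dipped in water.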
# [2] = Lipophilicity, log D of the compound at pH 7.4 by HPLC analysis; format: physicochemical; conditions: buffer
# [3] = Lipophilicity, log D of the compound at pH 7.4 using shake flask method; format: physicochemical; conditions: buffer
# [4] = biological target: T1, Metabotropic glutamate receptor 5 (Rattus norvegicus, UniProt P31424); experiment: Displacement of [3H]-ABP688 from mGluR5 receptor in Sprague-Dawley rat brain after 45 mins by beta counting
# Method in brief: (§1)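 0.1 mg protein incubated in triplicate at ambient temperature with 2 nM [3H]-ABP688 and competitor 10 pM–100 μM for 45 min. Nonspecific binding from 100 μM MMPEP. Filtered, β-counted.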
# [5] = biological target: T1, Metabotropic glutamate receptor 5; experiment: Binding affinity to mGluR5 receptor in Sprague-Dawley rat brain by beta counting; method in brief: as §1
# [6] = Chemical stability in phosphate buffer at 21 MBq at pH 7.4 after 2 hrs by HPLC analysis; conditions: pH 7.4, 2 h
# [7] = tested on: Plasma; experiment: Metabolic stability of the compound in rat plasma at 7 to 8 MBq after 2 hrs by HPLC analysis; format: ADME, cell-free; conditions: in the assay text read “21 MBq” for “7 to 8 MBq”
# Method in brief: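 Radiotracer (21 MBq) incubated at 37 °C for up to 2 h in phosphate buffer (4 mM KH2PO4/Na2HPO4, 155 mM NaCl, pH 7.4) or rat plasma. Samples taken at several time points, quenched with ice-cold MeCN. Plasma samples centrifuged at 12000g for 10 min. Samples filtered; supernatants analyzed by radio-HPLC on a reversed-phase C18 column with 70% aq MeCN.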
# T1 sequence (P31424 whole entry): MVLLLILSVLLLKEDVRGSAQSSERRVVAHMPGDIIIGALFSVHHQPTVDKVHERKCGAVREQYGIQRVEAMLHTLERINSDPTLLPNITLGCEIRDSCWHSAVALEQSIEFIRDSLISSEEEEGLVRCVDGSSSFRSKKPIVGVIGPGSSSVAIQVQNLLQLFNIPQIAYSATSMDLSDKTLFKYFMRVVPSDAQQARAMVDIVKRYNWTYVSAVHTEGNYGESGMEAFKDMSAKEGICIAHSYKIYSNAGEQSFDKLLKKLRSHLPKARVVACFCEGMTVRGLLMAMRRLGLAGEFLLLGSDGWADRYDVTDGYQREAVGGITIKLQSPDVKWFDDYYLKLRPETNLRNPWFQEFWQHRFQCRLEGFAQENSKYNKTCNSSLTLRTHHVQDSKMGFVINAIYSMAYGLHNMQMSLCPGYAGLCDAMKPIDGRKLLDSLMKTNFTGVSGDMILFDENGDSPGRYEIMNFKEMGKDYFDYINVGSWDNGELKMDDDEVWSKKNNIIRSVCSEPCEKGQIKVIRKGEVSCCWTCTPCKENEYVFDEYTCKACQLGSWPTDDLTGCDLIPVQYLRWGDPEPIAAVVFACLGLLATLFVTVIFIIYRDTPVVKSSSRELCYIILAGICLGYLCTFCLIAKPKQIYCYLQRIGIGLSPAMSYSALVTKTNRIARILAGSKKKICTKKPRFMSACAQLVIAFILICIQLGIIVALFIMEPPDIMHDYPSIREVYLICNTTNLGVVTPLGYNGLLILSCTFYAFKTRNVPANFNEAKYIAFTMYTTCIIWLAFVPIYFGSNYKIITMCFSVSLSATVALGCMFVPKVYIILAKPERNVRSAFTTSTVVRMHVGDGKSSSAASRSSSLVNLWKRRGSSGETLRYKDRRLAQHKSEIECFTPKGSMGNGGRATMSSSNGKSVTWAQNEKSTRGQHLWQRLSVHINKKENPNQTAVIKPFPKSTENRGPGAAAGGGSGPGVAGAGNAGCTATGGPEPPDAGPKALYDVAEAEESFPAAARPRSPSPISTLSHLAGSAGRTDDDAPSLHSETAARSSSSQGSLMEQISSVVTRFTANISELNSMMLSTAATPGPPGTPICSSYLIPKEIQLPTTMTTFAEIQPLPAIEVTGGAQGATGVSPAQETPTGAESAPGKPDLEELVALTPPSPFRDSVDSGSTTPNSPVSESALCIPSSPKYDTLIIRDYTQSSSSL
# Metabotropic glutamate receptor 5 (Rattus norvegicus), sequence (P31424 21-1203 limits assumed): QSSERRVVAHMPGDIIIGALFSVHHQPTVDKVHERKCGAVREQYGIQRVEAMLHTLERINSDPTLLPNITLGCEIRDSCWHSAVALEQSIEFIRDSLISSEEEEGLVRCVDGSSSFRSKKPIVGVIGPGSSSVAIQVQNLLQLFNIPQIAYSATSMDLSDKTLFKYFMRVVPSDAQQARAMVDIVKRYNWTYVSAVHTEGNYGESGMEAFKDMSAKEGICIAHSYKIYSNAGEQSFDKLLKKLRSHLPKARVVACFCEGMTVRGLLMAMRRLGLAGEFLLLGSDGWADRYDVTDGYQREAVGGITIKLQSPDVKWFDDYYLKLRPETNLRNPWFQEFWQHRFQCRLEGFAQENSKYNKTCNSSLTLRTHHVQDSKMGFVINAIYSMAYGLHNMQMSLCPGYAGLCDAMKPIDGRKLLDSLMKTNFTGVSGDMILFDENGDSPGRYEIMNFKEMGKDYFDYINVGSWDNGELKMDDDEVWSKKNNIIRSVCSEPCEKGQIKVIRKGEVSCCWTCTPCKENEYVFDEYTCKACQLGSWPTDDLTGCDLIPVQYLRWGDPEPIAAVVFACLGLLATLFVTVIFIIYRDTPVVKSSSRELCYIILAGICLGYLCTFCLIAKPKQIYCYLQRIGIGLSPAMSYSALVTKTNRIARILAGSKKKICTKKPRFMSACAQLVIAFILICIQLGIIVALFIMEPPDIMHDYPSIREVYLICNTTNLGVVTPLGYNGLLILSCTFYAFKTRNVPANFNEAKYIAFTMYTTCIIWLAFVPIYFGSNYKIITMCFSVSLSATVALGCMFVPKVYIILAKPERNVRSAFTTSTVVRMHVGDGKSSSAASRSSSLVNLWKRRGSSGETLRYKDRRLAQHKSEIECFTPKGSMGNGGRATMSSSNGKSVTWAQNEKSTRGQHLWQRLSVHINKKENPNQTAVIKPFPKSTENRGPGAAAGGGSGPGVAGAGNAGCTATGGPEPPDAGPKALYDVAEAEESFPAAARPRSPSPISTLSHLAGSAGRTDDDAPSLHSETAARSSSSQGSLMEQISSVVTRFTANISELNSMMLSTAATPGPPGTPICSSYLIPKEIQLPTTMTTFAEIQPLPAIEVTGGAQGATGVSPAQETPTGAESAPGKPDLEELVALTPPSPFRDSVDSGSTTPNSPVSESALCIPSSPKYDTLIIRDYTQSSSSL
smiles,measurement,setting,value
CCO/N=C1\C=C(C#Cc2ccccn2)CCC1F (stereo unspecified),Activity,[1],Active
same,logD,[2],2.1
same,logD,[3],3.5
same,pKi,[4],7.51
CCO/N=C1/C=C(C#Cc2ccccn2)CCC1F (stereo unspecified),pKi,[4],8.24
CCO/N=C1\C=C(C#Cc2ccccn2)CCC1[18F] (stereo unspecified),pKd,[5],7.15
same,Stability,[6],Stable
same,Stability,[7],Stable
CCO/N=C1/C=C(C#Cc2cccc(C)n2)CCC1F (stereo unspecified),pKi,[4],7.89
CO/N=C1/C=C(C#Cc2ccccn2)CCC1F (stereo unspecified),pKi,[4],8.47
CO/N=C1/C=C(C#Cc2cccc(C)n2)CCC1F (stereo unspecified),pKi,[4],8.07
